From paper PMC11290325 (Chemical Science, 2024)
Where a SMILES comes first, the peptide text is derived from it.

What was measured:
hKeap1 = hKeap1 (Homo sapiens, UniProt Q14145); assay: BLI binding to hKeap1; conditions: Hk2 and Hk3 tested up to 100 μM
M13 phages = assay: Phage infectivity; parameters: species or system M13 bacteriophage; conditions: PBS pH 7.4, 20 min, room temperature
In short: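 M13 phages displaying an N-terminal KGGSC pIII peptide with a factor Xa site were grown in E. coli TG1 and PEG-purified. They were then TCEP-reduced, factor Xa-digested and blocked with CBT (0.5 mM). After CBT removal and buffer exchange, they were treated with OPA at 100, 300 or 500 µM in PBS pH 7.4 for 20 min at room temperature. Titers (cfu) were measured after each stage by infecting TG1.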

PTP1B [1] = target: T1, PTP1B (Homo sapiens, UniProt P18031); assay: Bio-Layer Interferometry; type: binding
T1 sequence (P18031 1-435): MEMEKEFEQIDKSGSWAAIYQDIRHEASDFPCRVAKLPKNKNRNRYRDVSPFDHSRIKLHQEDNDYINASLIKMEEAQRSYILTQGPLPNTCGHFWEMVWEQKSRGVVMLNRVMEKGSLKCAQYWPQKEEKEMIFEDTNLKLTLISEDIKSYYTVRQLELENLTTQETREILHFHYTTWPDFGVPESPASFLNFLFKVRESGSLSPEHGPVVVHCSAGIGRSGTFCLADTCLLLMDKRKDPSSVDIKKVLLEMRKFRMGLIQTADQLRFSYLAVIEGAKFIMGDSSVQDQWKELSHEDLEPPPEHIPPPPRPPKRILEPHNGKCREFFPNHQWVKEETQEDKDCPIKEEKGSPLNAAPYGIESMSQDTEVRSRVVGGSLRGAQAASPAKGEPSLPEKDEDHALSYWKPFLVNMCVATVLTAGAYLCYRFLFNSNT
In short: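 Bio-layer interferometry […]. Wavelength shift and kinetic parameters were recorded. Kd was obtained by curve fitting. Cyclic peptides were made by OPA treatment of purified SPPS linear precursors.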

PTP1B [2] = target: T1, PTP1B; assay: in vitro enzyme inhibition of PTP1B; type: biochemical
NEK7 = NEK7 (Homo sapiens, UniProt Q8TDX7); assay: BLI binding to NEK7
Chain of NEK7 (Q8TDX7 whole entry): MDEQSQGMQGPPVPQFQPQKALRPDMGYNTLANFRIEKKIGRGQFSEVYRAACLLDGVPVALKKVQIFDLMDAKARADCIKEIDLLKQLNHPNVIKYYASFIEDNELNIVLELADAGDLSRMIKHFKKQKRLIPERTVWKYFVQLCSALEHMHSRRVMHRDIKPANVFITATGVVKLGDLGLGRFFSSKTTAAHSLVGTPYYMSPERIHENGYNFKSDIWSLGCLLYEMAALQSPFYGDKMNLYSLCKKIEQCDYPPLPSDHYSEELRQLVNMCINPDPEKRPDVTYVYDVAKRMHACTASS

Chain of hKeap1 (Q14145 whole entry): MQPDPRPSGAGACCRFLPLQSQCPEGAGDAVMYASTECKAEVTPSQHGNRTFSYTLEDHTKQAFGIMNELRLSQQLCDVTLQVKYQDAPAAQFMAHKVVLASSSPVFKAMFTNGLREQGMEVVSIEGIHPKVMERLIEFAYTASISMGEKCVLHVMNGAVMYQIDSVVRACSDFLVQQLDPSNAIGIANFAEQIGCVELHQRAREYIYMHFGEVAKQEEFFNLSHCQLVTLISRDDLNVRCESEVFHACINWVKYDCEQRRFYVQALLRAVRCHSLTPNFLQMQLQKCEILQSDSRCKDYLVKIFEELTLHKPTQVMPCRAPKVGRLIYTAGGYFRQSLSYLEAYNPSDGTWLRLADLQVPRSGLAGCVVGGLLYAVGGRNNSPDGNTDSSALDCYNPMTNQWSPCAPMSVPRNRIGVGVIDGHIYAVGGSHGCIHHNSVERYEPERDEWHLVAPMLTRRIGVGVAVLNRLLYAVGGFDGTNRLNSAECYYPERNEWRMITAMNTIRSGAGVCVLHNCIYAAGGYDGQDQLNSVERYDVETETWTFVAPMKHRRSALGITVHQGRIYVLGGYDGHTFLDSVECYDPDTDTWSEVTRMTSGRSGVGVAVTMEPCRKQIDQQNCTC

CC(=O)N[C@H]1CCCCn2cc3ccccc3c2SC[C@@H](C(N)=O)NC(=O)[C@H](CCC(=O)O)NC(=O)CNC(=O)[C@H]([C@@H](C)O)NC(=O)[C@H](CC(=O)O)NC(=O)[C@@H]2CCCN2C(=O)[C@H](CC(=O)O)NC(=O)[C@H](CC(C)C)NC1=O [Hk2] (HELM PEPTIDE1{[ac].[O=C([C@H](CCCCn1cc2ccccc2c1[*:3])N[*:1])[*:2]].L.D.P.D.T.G.E.C.[am]}$PEPTIDE1,PEPTIDE1,2:R3-10:R3$$$V2.0)
binding to hKeap1 (in words) (hKeap1): did not exhibit significant affinity

O=Cc1ccccc1C=O [OPA, ortho-phthalaldehyde]
impact on M13 phages in cfus (M13 phages; OPA concentration below 300 μM): no significant impact
reduction in infectivity compared to untreated phage supernatant (M13 phages; OPA surpassing the 500 μM threshold): over 20 fold

Ac-KTFLHWRYC-NH2 [M1_SS]
Kd (PTP1B [1]): 9.2 ± 0.9 µM
reduction in affinity compared to its cyclic counterpart (PTP1B [1]; BLI, linear precursor vs cyclic M1_OPA): four-fold
IC50 (PTP1B [2]): 54.8 ± 4.21 µM

CC[C@H](C)[C@@H]1NC(=O)[C@H](CC(C)C)NC(=O)[C@@H]2CCCN2C(=O)[C@H](Cc2ccccc2)NC(=O)[C@H](CC(C)C)NC(=O)[C@H](CC(C)C)NC(=O)[C@@H](NC(C)=O)CCCCn2cc3ccccc3c2SC[C@@H](C(N)=O)NC(=O)[C@H](CC(N)=O)NC1=O [N3] (HELM PEPTIDE1{[ac].[O=C([C@H](CCCCn1cc2ccccc2c1[*:3])N[*:1])[*:2]].L.L.F.P.L.I.N.C.[am]}$PEPTIDE1,PEPTIDE1,2:R3-10:R3$$$V2.0)
binding to NEK7 (in words) (NEK7): low binding capacity

Ac-KQTATGRGC-NH2 [Hk1_SS]
binding to hKeap1 (in words) (hKeap1): no interaction

CC(=O)N[C@H]1CCCCn2cc3ccccc3c2SC[C@@H](C(N)=O)NC(=O)CNC(=O)[C@H](CCC(=O)O)NC(=O)CNC(=O)[C@H]([C@@H](C)O)NC(=O)[C@H](C)NC(=O)[C@H]([C@@H](C)O)NC(=O)[C@H](CCC(N)=O)NC1=O [Hk3] (HELM PEPTIDE1{[ac].[O=C([C@H](CCCCn1cc2ccccc2c1[*:3])N[*:1])[*:2]].Q.T.A.T.G.E.G.C.[am]}$PEPTIDE1,PEPTIDE1,2:R3-10:R3$$$V2.0)
binding to hKeap1 (in words) (hKeap1): did not exhibit significant affinity

Ac-KLFLHWARC-NH2 [M2_SS]
binding to PTP1B (in words) (PTP1B [1]; BLI): unable to bind
